S1P3 ag = human S1P3 receptor agonists, primary screen, cell-based, primary and confirmation, NFAT-BLA reporter. Sphingosine 1-phosphate receptor 3 (Homo sapiens), Q99500. S1P3 NFAT-BLA reporter cells, agonism, FRET ratio; relative to 1 µM S1P, basal subtracted. activation, % at 4.5 µM. 60,000 compounds, 0.1% hits. AID 373, 2006;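 active = activation above the screen-wide mean plus 3 SD, cut at about 4.5% in these data, passing the limit was not always enough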
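material = human S1P3 NFAT-BLA reporter CHO cells | schedule = 4 h compound at 37 °C, 2 h substrate at RT | measured by = fluorescent BLA substrate, ex 405 nm, em 460/535 nm ratio | controls = 1 µM S1P reference | replication = primary once, confirmation triplicate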
HTR1A agonist = human 5-HT1a receptor agonists, primary screen, cell-based, CHO, Ga15 NFAT-bla reporter | CHO 5-HT1a Ga15 NFAT-bla reporter, FRET ratio; 0% basal, 100% maximal reference agonist | activation, % at 10 µM | 65,000 compounds, 0.56% hits;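 active = activation above the screen-wide mean activation plus 3 SD, cut at about 19% in these data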;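 note: 0% = DMSO wells and 100% = 5-CT at EC100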
Target sequence (P08908 whole entry, looked up): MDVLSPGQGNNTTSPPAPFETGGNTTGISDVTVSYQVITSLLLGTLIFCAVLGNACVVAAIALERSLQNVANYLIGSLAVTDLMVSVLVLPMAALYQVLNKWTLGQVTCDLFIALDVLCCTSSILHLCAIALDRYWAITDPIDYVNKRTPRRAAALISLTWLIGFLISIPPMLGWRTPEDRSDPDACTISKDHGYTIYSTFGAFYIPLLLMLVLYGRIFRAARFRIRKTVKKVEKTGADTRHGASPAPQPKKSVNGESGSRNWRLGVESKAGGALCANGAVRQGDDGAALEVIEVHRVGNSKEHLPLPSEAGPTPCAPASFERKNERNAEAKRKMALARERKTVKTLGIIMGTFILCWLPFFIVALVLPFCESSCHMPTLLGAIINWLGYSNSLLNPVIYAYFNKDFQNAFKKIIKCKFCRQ
5HT1a antag = human 5-HT1a receptor antagonists, primary screen, cell-based, CHO, Ga15 NFAT-bla reporter. inhibition, % at 10 µM. 5-hydroxytryptamine receptor 1A (Homo sapiens), P08908. CHO 5-HT1a Ga15 NFAT-bla reporter, antagonist mode. 62,000 compounds, 0.68% hits;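 active = inhibition above the mean of all tested compounds plus 3 SD, cut at about 43% in these data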;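 note: receptor stimulated by 5-CT agonist at 100 nM near EC80; beta-lactamase reporter measured by ratiometric fluorescence of a cleavable substrate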
HTR1E antagonist = 5-HT1E receptor antagonists, primary screen, cell-based, HTS; 5-hydroxytryptamine receptor 1E (Homo sapiens), P28566; CHO 5-HT1E Ga15 NFAT-bla reporter, FRET, antagonist; inhibition, % at 6 µM; 65,000 compounds, 0.99% hits; AID 571, 2007;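 active = inhibition above a set limit, the mean inhibition across every tested compound plus 3 SD, cut at about 29% in these data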;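 note: signal is the 460 over 535 nm emission ratio of beta-lactamase substrate; 0% = agonist plus DMSO wells and 100% = wells without agonist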
HTR1E agonist = 5-HT1E receptor agonists, primary screen, cell-based, HTS; CHO 5-HT1E Ga15 NFAT-bla reporter, FRET; 0% DMSO wells, 100% control agonist wells; 65,000 compounds, 0.69% hits; activation, % at 6 µM;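 active = activation above a set limit, the screen-wide mean activation plus 3 SD, cut at about 8.5% in these data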;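 note: 100% = positive control agonist at 1 µM giving full maximal response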
S1P1 ag pot = S1P1 agonists and agonism potentiators, primary screen, cell-based, primary and confirmation screens, CRE-bla reporter | S1P1 CRE-bla cells, forskolin, beta-lactamase FRET, potentiator mode; S1P1 agonist co-added at EC20, 2 nM; 100% = saturating reference agonist, 0% = basal | activation, % at 9.5 µM | 56,000 compounds, 0.57% hits | AID 449, 2006;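 active = activation above a cutoff set at the mean activation of all tested compounds plus 3 SD, cut at about 54% in these data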;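 note: forskolin at 4 µM as EC80 and the EC20 agonist is SEW2871; 100% = SEW2871 at its EC100 plus forskolin at EC80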
Numbers without * were called inactive. Compounds with a hit are over-represented: about 3% of the library has one in this group of screens.

COc1ccc2nc(SCC(N)=O)[nH]c2c1 was read as S1P3 ag -1, HTR1A agonist -2, 5HT1a antag -4, HTR1E antagonist -5, HTR1E agonist -1 and S1P1 ag pot -16.
`Cc1cc(C)c(S(=O)(=O)N2CCN(C)CC2)c(C)c1` gave S1P3 ag -1, HTR1A agonist -3, 5HT1a antag 10, HTR1E antagonist 2, HTR1E agonist -1 and S1P1 ag pot -15.
Screening C=CCN1CCN(C(c2ccc(OC)c(OC)c2)c2nnnn2C(C)(C)C)CC1 (centres undefined) returned S1P3 ag 2, HTR1A agonist 0, 5HT1a antag 1, HTR1E antagonist -2, HTR1E agonist 0 and S1P1 ag pot 48.
Screening CCOC(=O)c1c(NC(=O)c2cccs2)sc2c1CCC2 returned S1P3 ag -1, HTR1A agonist 2, 5HT1a antag -20, HTR1E antagonist -6, HTR1E agonist 1 and S1P1 ag pot 1.
For Cn1c(=O)[nH]c(=O)c2c1nc(SCCN1CCCCC1)n2CCCc1ccccc1 the results were S1P3 ag -1, HTR1A agonist -1, 5HT1a antag -15, HTR1E antagonist -2, HTR1E agonist -1 and S1P1 ag pot -3.
For COc1ccc(N(CC(=O)NC2CCCC2)C(=O)Cn2nnc(-c3ccc(C)cc3)n2)cc1OC the results were S1P3 ag -1, HTR1A agonist -1, 5HT1a antag 6, HTR1E antagonist 6, HTR1E agonist 54* and S1P1 ag pot 6.
COc1ccc(N2CCn3c2nc2c3c(=O)n(CCCc3ccccc3)c(=O)n2C)cc1 was read as S1P3 ag 0, HTR1A agonist 0, 5HT1a antag 3, HTR1E antagonist -2, HTR1E agonist 1 and S1P1 ag pot 0.
`O=C1C2C3C=CC(CO)(O3)C2C(=O)N1c1ccc(-c2ccccc2)cc1` (centres undefined) gave HTR1A agonist -6, 5HT1a antag 88*, HTR1E antagonist 61* and HTR1E agonist 0.
`Cc1ccc(NC(=O)N2CCC(C(=O)NCC(C)C)CC2)cc1` gave S1P3 ag 1, HTR1A agonist 2, 5HT1a antag 6, HTR1E antagonist -1, HTR1E agonist 0 and S1P1 ag pot 5.
For CCNc1nc(N)c(C(=O)c2ccc(Cl)s2)s1 the results were S1P3 ag -2, HTR1A agonist 1, 5HT1a antag 56*, HTR1E antagonist 23, HTR1E agonist 0 and S1P1 ag pot 47.
`Cc1c(C(=O)N2CCOCC2)[nH]c2c1C(=O)CC(c1ccccc1Cl)C2` (centres undefined) gave S1P3 ag -2, HTR1A agonist -1, 5HT1a antag 20, HTR1E antagonist 10, HTR1E agonist 40* and S1P1 ag pot -18.
Screening CCN1CCN(c2ncc(C(=O)Nc3cc(Cl)ccc3OC)c3ccccc23)CC1 returned S1P3 ag -1, HTR1A agonist 0, 5HT1a antag -10, HTR1E antagonist 20, HTR1E agonist 40* and S1P1 ag pot 22.
Cn1c(C(C#N)C2=C(Cl)C(=O)N(c3ccccc3)C2=O)nc2ccccc21 (centres undefined) was read as S1P3 ag -1, HTR1A agonist -1, 5HT1a antag 7, HTR1E antagonist -10, HTR1E agonist 0 and S1P1 ag pot 27.
COc1ccc(OC)c(N=c2oc3cc(O)ccc3cc2C(N)=O)c1 was read as S1P3 ag 4, HTR1A agonist 39*, 5HT1a antag -53, HTR1E antagonist -21, HTR1E agonist 12* and S1P1 ag pot -74.
`COc1ccc(Cl)cc1S(=O)(=O)N1CCN(C(=O)COc2ccccc2)CC1` gave S1P3 ag 0, HTR1A agonist 1, 5HT1a antag -9, HTR1E antagonist -3, HTR1E agonist 0 and S1P1 ag pot -12.
Screening O=C(CN1C(=O)CSC1=O)Nc1ccccc1N1CCOCC1 returned S1P3 ag -1, HTR1A agonist -4, 5HT1a antag 8, HTR1E antagonist 8, HTR1E agonist 10* and S1P1 ag pot 2.
Screening COc1ccc(C(CNC(=O)c2ccc3c(c2)C(=O)N(CCC(C)C)C3=O)N2CCOCC2)cc1 (centres undefined) returned S1P3 ag 0, HTR1A agonist -1, 5HT1a antag 3, HTR1E antagonist 7, HTR1E agonist -1 and S1P1 ag pot 10.
For COC(=O)CC1=NC(=O)CS1 the results were S1P3 ag -4, HTR1A agonist 0, HTR1E antagonist 0, HTR1E agonist 0 and S1P1 ag pot -10.
For O=C(Nc1cccc(N2CCCC2)c1)c1cccs1 the results were S1P3 ag -1, HTR1A agonist 2, 5HT1a antag 6, HTR1E antagonist -11, HTR1E agonist -1 and S1P1 ag pot 18.
`O=C(Nc1ccccc1)N1CCN(c2nc3ccccc3s2)CC1` gave S1P3 ag -1, HTR1A agonist 2, 5HT1a antag -19, HTR1E antagonist -14, HTR1E agonist 12* and S1P1 ag pot 0.
`CC(CN1CCCCC1)OC(=O)c1cc2ccccc2o1` (centres undefined) gave S1P3 ag 0, HTR1A agonist 46*, 5HT1a antag -10, HTR1E antagonist 0, HTR1E agonist 2 and S1P1 ag pot -31.
`Cc1ccccc1OCCCN1CCCC1` gave S1P3 ag 0, HTR1A agonist -3, 5HT1a antag -9, HTR1E antagonist 0, HTR1E agonist 1 and S1P1 ag pot -12.
For COCCN1Cc2cccc(C(=O)NCc3ccccn3)c2C1=O the results were S1P3 ag -1, HTR1A agonist -2, 5HT1a antag -2, HTR1E antagonist 0, HTR1E agonist 0 and S1P1 ag pot -14.
`COc1ccccc1N1CCN(CCc2n[nH]c(=S)n2-c2ccccc2)CC1` gave S1P3 ag -2, HTR1A agonist 2, 5HT1a antag 69*, HTR1E antagonist 3, HTR1E agonist 30* and S1P1 ag pot -8.
